{"data": "Published values of several laboratories", "note": "Compare with care: the assays were run in different laboratories."}
{"Structure (SMILES)": "O=c1c(-c2ccc(O)cc2)coc2c([C@@H]3O[C@H](CO)[C@@H](O)[C@H](O)[C@H]3O)c(O)ccc12", "test system": "Caco-2", "conditions": "100 µg/mL, 2 h", "measurement": "Papp B→A", "value": "5.66 ×10⁻⁶ cm/s"}
{"Structure (SMILES)": "COc1cc(/C=C/C(=O)/C=C/c2ccc(O)c(OC)c2)ccc1O", "target or system": "WRL68", "assay": "cell growth or viability, MTT", "conditions": "3.2 µg/mL, 48 h", "measurement": "viability", "value": "11.5%"}
{"Structure (SMILES)": "O=c1c(O[C@@H]2O[C@H](CO)[C@H](O)[C@H](O)[C@H]2O)c(-c2ccc(O)c(O)c2)oc2cc(O)cc(O)c12", "test system": "Caco-2", "conditions": "100 µg/mL", "measurement": "Papp A→B", "value": "0.383 ×10⁻⁶ cm/s"}
{"Structure (SMILES)": "COc1cc(/C=C/c2cc(/C=C/c3ccc(O)c(OC)c3)n(-c3ccc(Cl)cc3Cl)n2)ccc1O", "target or system": "WRL68", "assay": "cell growth or viability, MTT", "conditions": "48 h", "measurement": "CC50", "value": "> 99 µM"}
{"Structure (SMILES)": "COc1cc(C2Oc3cc([C@H]4Oc5cc(O)cc(O)c5C(=O)[C@@H]4O)ccc3OC2CO)ccc1O (some centres unmarked)", "test system": "Caco-2", "conditions": "100 µg/mL, 2 h", "measurement": "Papp B→A", "value": "17.2 ×10⁻⁶ cm/s"}
{"Structure (SMILES)": "CCN1CCN(Cc2ccc(Nc3nc4ccc(Oc5ccnc(NC(=O)C6CCN(C)CC6)c5)cc4n3C)cc2C(F)(F)F)CC1", "measurement": "pKa", "value": 8.8}
{"Structure (SMILES)": "Cc1cc(C)c(CNC(=O)c2cc(Cl)c3c(c2C)O[C@@](C)([C@H]2CC[C@H](N(C)C)CC2)O3)c(=O)[nH]1", "test system": "Caco-2", "conditions": "10 µM", "measurement": "Papp B→A", "value": "20.4 ×10⁻⁶ cm/s"}
{"Structure (SMILES)": "NC/C(=C\\F)COc1cccc(Cn2c(=S)[nH]c(=O)c3[nH]cnc32)c1", "target or system": "ATP-dependent translocase ABCB1 (ABCB1, Homo sapiens, UniProt P08183)", "assay": "transporter efflux, inhibitor", "conditions": "30 µM", "measurement": "inhibition", "value": "< 50%"}
{"Structure (SMILES)": "COc1ccc(-c2nn(-c3ccccc3)cc2C=NNc2cn[nH]c(=O)c2Cl)cc1", "target or system": "Jurkat", "assay": "cell growth or viability, imaging", "measurement": "CC50", "value": "> 40 µM"}
{"Structure (SMILES)": "CC[C@H](C)[C@H](NC(=O)[C@H](CCC(=O)O)NC(=O)[C@H](CCC(=O)O)NC(=O)[C@@H]1CCCN1C(=O)[C@H](CO)NC(=O)[C@H](C)NC(=O)[C@H](CC(=O)O)NC(=O)[C@H](CCC(=O)O)NC(=O)[C@H](CCC(=O)O)NC(=O)[C@@H]1CCCN1C(=O)[C@H](CCCCNC(=O)COCCOCCNC(=O)COCCOCCNC(=O)CC[C@H](NC(=O)CCCCCCCCCCCCCCCCC(=O)O)C(=O)O)NC(=O)[C@H](C)NC(=O)[C@@H]1CCCN1C(=O)[C@H](C)NC(=O)CC(C)C)C(=O)N[C@@H](CCC(N)=O)C(=O)N[C@@H](CCCNC(=N)N)C(=O)N[C@@H](Cc1ccc(O)cc1)C(=O)N[C@@H](Cc1ccc(O)cc1)C(=O)N[C@H](C(=O)N[C@@H](CO)C(=O)N[C@@H](CC(C)C)C(=O)N[C@@H](CCCNC(=N)N)C(=O)N[C@@H](Cc1c[nH]cn1)C(=O)N[C@@H](Cc1ccc(O)cc1)C(=O)N[C@@H](Cc1ccc(O)cc1)C(=O)N[C@@H](CC(N)=O)C(=O)N[C@@H](Cc1c[nH]c2ccccc12)C(=O)N[C@@H](CC(C)C)C(=O)N[C@H](C(=O)N[C@@H](CCCNC(=N)N)C(=O)N[C@@H](CCC(N)=O)C(=O)N[C@@H](CCCNC(=N)N)C(=O)N[C@@H](Cc1ccc(O)cc1)C(N)=O)[C@@H](C)O)C(C)C", "test system": "male beagle dog, plasma", "conditions": "subcutaneous, 5 nmol/kg", "measurement": "Tmax", "value": "32 h"}
{"Structure (SMILES)": "N#Cc1ccc(C[C@H](Nc2ncc(-c3ccc(F)cc3)o2)C(=O)N2CCc3ccccc32)cc1", "test system": "aqueous buffer", "conditions": "2 h, pH 7.4, 37 °C", "measurement": "kinetic solubility", "value": "1.8 µM"}
